# Laboratory results: PMC10688270 (Neurochemical research, 2019)
# “Also recorded” adds a separate entry of the source. Where two headings read alike, the source gives them in different places.
# Experiments:
# SXc− [1] = target: T1, SXc− (Homo sapiens, UniProt Q9UPY5); assay: Inhibition of SXc−-mediated uptake of 3H-L-Glu into SNB19 cells; assay type: cell-based; details: for fold less effective than SAS: comparison of inhibition of SXc− with SAS
# T1 sequence (Q9UPY5 1-501): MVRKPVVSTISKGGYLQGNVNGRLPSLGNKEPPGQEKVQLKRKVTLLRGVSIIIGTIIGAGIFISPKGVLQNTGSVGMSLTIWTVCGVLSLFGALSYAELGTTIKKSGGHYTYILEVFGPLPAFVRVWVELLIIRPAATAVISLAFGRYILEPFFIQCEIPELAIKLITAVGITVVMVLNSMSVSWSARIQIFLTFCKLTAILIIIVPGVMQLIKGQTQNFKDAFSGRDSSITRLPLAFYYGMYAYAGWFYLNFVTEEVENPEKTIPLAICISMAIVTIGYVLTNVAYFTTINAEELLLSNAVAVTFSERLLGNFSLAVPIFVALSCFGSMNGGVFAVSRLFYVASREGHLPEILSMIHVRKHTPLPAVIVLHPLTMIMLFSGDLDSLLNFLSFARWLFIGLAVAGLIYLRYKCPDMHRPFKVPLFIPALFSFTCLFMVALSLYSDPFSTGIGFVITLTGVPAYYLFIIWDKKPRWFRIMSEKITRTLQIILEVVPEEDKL
# T1 sequence (P08195 1-529 partner): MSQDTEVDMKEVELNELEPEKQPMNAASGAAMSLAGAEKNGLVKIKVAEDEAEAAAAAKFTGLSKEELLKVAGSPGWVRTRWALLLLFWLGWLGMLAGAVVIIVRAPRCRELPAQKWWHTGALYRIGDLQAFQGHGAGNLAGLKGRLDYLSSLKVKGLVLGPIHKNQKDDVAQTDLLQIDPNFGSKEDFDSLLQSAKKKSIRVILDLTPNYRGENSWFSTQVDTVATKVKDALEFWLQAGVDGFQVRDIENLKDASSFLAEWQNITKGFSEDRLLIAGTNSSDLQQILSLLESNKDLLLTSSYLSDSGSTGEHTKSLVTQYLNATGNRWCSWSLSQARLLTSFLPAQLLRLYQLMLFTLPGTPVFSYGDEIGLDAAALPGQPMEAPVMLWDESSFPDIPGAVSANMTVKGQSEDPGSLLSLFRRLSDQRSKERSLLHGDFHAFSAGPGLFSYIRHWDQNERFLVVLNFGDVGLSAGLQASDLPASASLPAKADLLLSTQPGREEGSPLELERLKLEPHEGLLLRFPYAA
# Method in brief: (§1)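 Human SNB19 glioma cells were grown in DMEM/F-12 (pH 7.4) with 10% fetal calf serum at 37°C and 5% CO2. They were seeded at 3×10^4 cells/well and used after 3 days at 80–90% confluence. Cells were pre-incubated 5 min at 30°C in Na+-free (choline-Cl) HEPES-buffered Hank's salt solution, pH 7.4. Test compound was added simultaneously with 3H-L-Glu for 5 min at 30°C. Uptake was read by scintillation counting, normalised to BCA protein, and corrected by subtracting 4°C accumulation. Duplicate wells per experiment; n ≥ 3 experiments.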
# SXc− [2] = target: T1, SXc−; assay: Kinetic analysis; assay type: cell-based; details: for Inhibitory Mechanism: V vs [S] and Lineweaver-Burk plots, SNB19 cells
# Method in brief: as §1
# SXc− [3] = details: previous work; cited from earlier work
# [4] = read-out: IC50 for the inhibition of SXc−-mediated uptake of 3H-L-Glu into SNB19 cells, Mean ± SEM (n ≥ 3), single concentration of L-Glu (100 μM), Na+-free buffer, 5 min, 30°C
compound,measurement,setting,value
"O=S(=O)(O)c1cc2cc(S(=O)(=O)O)c(O)cc2cc1O [3,6-dihydroxy-2,7-naphthylene-disulfonate]",IC50,SXc− [1]; [4],> 500 µM
"Nc1cc(S(=O)(=O)O)cc2cc(S(=O)(=O)O)cc(O)c12 [4-Amino-5-OH-2,7-naphthylene-disulfonate]",inhibitory activity at SXc− (in words),SXc− [1]; 3H-L-Glu uptake into SNB19 cells,inactive
same,IC50,SXc− [1]; [4],> 500 µM
Nc1ccc(N=Nc2ccc(-c3ccc(N=Nc4ccc(N)c5ccc(S(=O)(=O)O)cc45)cc3)cc2)c2cc(S(=O)(=O)O)ccc12 [AANS #6],Inhibitory Mechanism,SXc− [2],Noncompetitive (Mixed)
same,Inhibitory Mechanism,SXc− [2]; listed as #6,mixed inhibition
Nc1c(N=Nc2ccc([N+](=O)[O-])cc2)c(S(=O)(=O)[O-])cc2cc(S(=O)(=O)[O-])c(N=Nc3ccccc3)c(O)c12.[Na+].[Na+] [Acid Black 1],Inhibitory Mechanism,SXc− [2],Competitive
same,Inhibitory Mechanism,SXc− [2]; listed as Acid Black,competitive mechanism; also recorded: competitive inhibition
CC(=O)Nc1cc(S(=O)(=O)O)cc2cc(S(=O)(=O)O)c(N=Nc3ccccc3)c(O)c12 [Acid Red 1],IC50,SXc− [1]; [4],191 ± 8 µM
O=C(O)c1cc(N=Nc2cccc([N+](=O)[O-])c2)ccc1[O-].[Na+] [Alizarin Yellow GG],fold less effective than SAS,SXc− [1],about 5 fold
same,IC50,SXc− [1]; [4],30 ± 7 µM
O=[N+]([O-])c1ccc(N=Nc2c(S(=O)(=O)O)cc3cc(S(=O)(=O)O)cc(O)c3c2O)cc1 [Chromotrope 2B],IC50,SXc− [1]; [4],130 ± 23 µM
O=S(=O)(O)c1cc(O)c2c(O)c(N=Nc3ccccc3)c(S(=O)(=O)O)cc2c1 [Chromotrope 2R],IC50,SXc− [1]; [4],21 ± 5 µM
Nc1c(/N=N/c2ccc(-c3ccc(/N=N/c4cc(S(=O)(=O)O)c5ccccc5c4N)cc3)cc2)cc(S(=O)(=O)O)c2ccccc12 [Congo Red],block of glutamate uptake by SXc− (in words),SXc− [3],relatively poor blocker
Nc1cc(S(=O)(=O)O)cc2cc(S(=O)(=O)O)c(N=Nc3cc([N+](=O)[O-])cc(Cl)c3O)c(O)c12 [Gallion],IC50,SXc− [1]; [4],155 ± 11 µM
O=C(O)c1cc(N=Nc2ccc([N+](=O)[O-])cc2)ccc1O [Mordant Orange 1],IC50,SXc− [1]; [4],38 ± 3 µM
COc1ccccc1N=Nc1c(S(=O)(=O)O)cc2cc(S(=O)(=O)O)cc(NC(C)=O)c2c1O [Pontacyl Carmine 2B],IC50,SXc− [1]; [4],> 250 µM
O=S(=O)(O)c1cc(O)c2c(O)c(/N=N/c3cccc4ccccc34)c(S(=O)(=O)O)cc2c1 [Pontacyl Violet 6R],IC50,SXc− [1],> 250 µM
O=C(O)c1cc(/N=N/c2ccc(S(=O)(=O)Nc3ccccn3)cc2)ccc1O [Sulfasalazine],Ki,SXc− [2],10.4 ± 1.3 µM
same,Inhibitory Mechanism,SXc− [2],Competitive
same,Inhibitory Mechanism,SXc− [2]; listed as SAS,competitive inhibition
Chrome Yellow,fold less effective than SAS,SXc− [1],about 5 fold
same,IC50,SXc− [1]; [4],27 ± 4 µM
